According to ChEMBL document CHEMBL1821673, “Development of β-amino alcohol derivatives that inhibit Toll-like receptor 4 mediated inflammatory response as potential antiseptics” (J Med Chem, 2011):
The source made the active and inactive calls. The rule behind the calls is not given here.

Key:
[1] = molecular target: Platelet-derived growth factor receptor beta (Homo sapiens) (UniProt P09619); test: Inhibition of PDGFRB at 28 uM by luciferase fragment complementation assay
Toll-like receptor 4 [2] = molecular target: T1, Toll-like receptor 4 (Homo sapiens, UniProt O00206); test: Inhibition of LPS-induced TLR4 activation in human whole blood assessed as inhibition of IL-6 release preincubated for 5 to 10 mins
Procedure, shortened: (§1)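 Fresh human blood anticoagulated with lepirudin, preincubated with compound 5–10 min at 37 °C, then stimulated with 100 ng/mL ultrapure E. coli 0111:B4 LPS, rotating 2 h at 37 °C. Stopped with EDTA 10 mM final; plasma TNF-α, IL-8 and IL-6 measured by singleplex Bio-plex, expressed as % of LPS without inhibitor. n = 3 or 9, paired two-sided t-test.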

Liver = test: Intrinsic clearance in rat liver S9 fractions at 1 uM after 60 mins by LC-MS/MS analysis; type: ADME, subcellular, S9 fraction; conditions: s9, 1 h
Procedure, shortened: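 1 µM in <0.25% DMSO, 37 °C, pooled rat or human S9 at 1 mg/mL, with 1 mM each of NADPH, UDPGA, PAPS and GSH. Sampled at 0, 10, 20, 30 and 60 min; peak-area ratio to internal standard by LC-MS/MS without a standard curve. CLint = k/P.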

Toll-like receptor 4 [3] = molecular target: T1, Toll-like receptor 4; test: Inhibition of LPS-induced TLR4 activation in human whole blood assessed as inhibition of IL-8 release at 500 uM preincubated for 5 to 10 mins; procedure, shortened: as §1
Cytochrome P450 2C9 = Cytochrome P450 2C9 (Homo sapiens, UniProt P11712); test: Inhibition of CYP2C9 in human liver microsomes using diclofenac as probe; type: ADME, Microsome
[4] = molecular target: Serine/threonine-protein kinase PAK 1 (Homo sapiens) (UniProt Q13153); test: Inhibition of PAK1 at 28 uM by luciferase fragment complementation assay
[5] = molecular target: Calcium/calmodulin-dependent protein kinase type 1 (Homo sapiens) (UniProt Q14012); test: Inhibition of CAMK1 at 28 uM by luciferase fragment complementation assay
[6] = molecular target: Protein kinase C gamma type (Homo sapiens) (UniProt P05129); test: Inhibition of PKCgamma at 28 uM by luciferase fragment complementation assay
Cytochrome P450 2D6 = Cytochrome P450 2D6 (Homo sapiens, UniProt P10635); test: Inhibition of CYP2D6 in human liver microsomes using bufuralol as probe; type: ADME, Microsome
[7] = molecular target: Discoidin domain-containing receptor 2 (Homo sapiens) (UniProt Q16832); test: Inhibition of DDR2 at 28 uM by luciferase fragment complementation assay
Toll-like receptor 4 [8] = molecular target: T1, Toll-like receptor 4; test: Inhibition of LPS-induced TLR4 activation in human whole blood assessed as inhibition of TNFalpha release preincubated for 5 to 10 mins; procedure, shortened: as §1
[9] = molecular target: Hepatocyte growth factor receptor (Homo sapiens) (UniProt P08581); test: Inhibition of MET at 28 uM by luciferase fragment complementation assay
Toll-like receptor 4 [10] = molecular target: T2, Toll-like receptor 4 (Mus musculus, UniProt Q9QUK6); test: Inhibition of LPS-induced TLR4 activation in mouse RAW264.7 cells assessed as reduction in NO production after 18 to 24 hrs; type: cell-based
T2 sequence (Q9QUK6 whole entry): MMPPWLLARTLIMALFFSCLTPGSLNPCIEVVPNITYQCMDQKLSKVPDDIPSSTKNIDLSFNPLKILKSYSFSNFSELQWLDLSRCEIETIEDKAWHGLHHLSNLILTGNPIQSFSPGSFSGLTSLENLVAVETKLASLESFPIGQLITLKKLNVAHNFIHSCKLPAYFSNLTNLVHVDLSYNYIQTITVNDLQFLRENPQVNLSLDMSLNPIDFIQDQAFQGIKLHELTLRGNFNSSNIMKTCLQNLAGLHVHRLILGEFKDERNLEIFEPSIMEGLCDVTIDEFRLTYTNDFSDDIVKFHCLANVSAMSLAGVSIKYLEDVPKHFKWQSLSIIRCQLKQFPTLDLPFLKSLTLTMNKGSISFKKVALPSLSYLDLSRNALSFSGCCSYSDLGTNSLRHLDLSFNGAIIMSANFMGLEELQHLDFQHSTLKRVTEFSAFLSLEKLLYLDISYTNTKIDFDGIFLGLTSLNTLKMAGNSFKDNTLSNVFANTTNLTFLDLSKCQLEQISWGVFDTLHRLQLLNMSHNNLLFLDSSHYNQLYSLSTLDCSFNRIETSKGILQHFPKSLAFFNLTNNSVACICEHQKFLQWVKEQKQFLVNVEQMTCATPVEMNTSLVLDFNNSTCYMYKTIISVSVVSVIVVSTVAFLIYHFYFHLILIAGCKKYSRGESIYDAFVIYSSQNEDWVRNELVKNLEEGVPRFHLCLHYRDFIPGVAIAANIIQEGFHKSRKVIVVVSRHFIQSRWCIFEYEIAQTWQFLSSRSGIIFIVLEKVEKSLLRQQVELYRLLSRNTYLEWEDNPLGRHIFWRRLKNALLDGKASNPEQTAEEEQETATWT
Procedure, shortened: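 RAW264.7 cells, 100,000 per well, grown 24 h in RPMI with 10% FBS, then switched to unsupplemented RPMI. LPS and compound added together, 18–24 h at 37 °C. Medium nitrite measured with 2,3-diaminonaphthalene (ex 365/em 450 nm) against a nitrite standard curve. Quadruplicate; IC50 by a modified Kou-type method.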

[11] = molecular target: Proto-oncogene tyrosine-protein kinase Src (Homo sapiens) (UniProt P12931); test: Inhibition of SRC at 28 uM by luciferase fragment complementation assay
Toll-like receptor 4 [12] = molecular target: T1, Toll-like receptor 4; test: Inhibition of LPS-induced TLR4 activation in human whole blood assessed as inhibition of TNFalpha release at 250 uM preincubated for 5 to 10 mins; procedure, shortened: as §1
[13] = molecular target: Serine/threonine-protein kinase pim-1 (Homo sapiens) (UniProt P11309); test: Inhibition of PIM1 at 28 uM by luciferase fragment complementation assay
[14] = molecular target: RAC-alpha serine/threonine-protein kinase (Homo sapiens) (UniProt P31749); test: Inhibition of AKT1 at 28 uM by luciferase fragment complementation assay
MDCK = test: Permeability across apical to basolateral side of MDCK cells expressing MDR1 at 5 uM; type: ADME, cell-based, Canis lupus familiaris; conditions: dog
Procedure, shortened: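 MDR1-MDCK monolayer; transport measured in apical-to-basolateral and basolateral-to-apical directions at 5 µM.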

Cytochrome P450 2C19 = Cytochrome P450 2C19 (Homo sapiens, UniProt P33261); test: Inhibition of CYP2C19 in human liver microsomes using S-mephenytoin as probe; type: ADME, Microsome
Toll-like receptor 4 [15] = molecular target: T1, Toll-like receptor 4; test: Inhibition of LPS-induced TLR4 activation in human whole blood assessed as inhibition of IL-6 release at 250 uM preincubated for 5 to 10 mins; procedure, shortened: as §1
Toll-like receptor 4 [16] = molecular target: T1, Toll-like receptor 4; test: Inhibition of LPS-induced TLR4 activation in human whole blood assessed as reduction in plasma IL-6 level at 250 uM preincubated for 5 to 10 mins; procedure, shortened: as §1
[17] = molecular target: Serine/threonine-protein kinase PLK4 (Homo sapiens) (UniProt O00444); test: Inhibition of PLK4 at 28 uM by luciferase fragment complementation assay
Toll-like receptor 4 [18] = molecular target: T1, Toll-like receptor 4; test: Inhibition of LPS-induced TLR4 activation in human whole blood assessed as inhibition of TNFalpha release at 500 uM preincubated for 5 to 10 mins; procedure, shortened: as §1

T1 sequence (O00206 whole entry): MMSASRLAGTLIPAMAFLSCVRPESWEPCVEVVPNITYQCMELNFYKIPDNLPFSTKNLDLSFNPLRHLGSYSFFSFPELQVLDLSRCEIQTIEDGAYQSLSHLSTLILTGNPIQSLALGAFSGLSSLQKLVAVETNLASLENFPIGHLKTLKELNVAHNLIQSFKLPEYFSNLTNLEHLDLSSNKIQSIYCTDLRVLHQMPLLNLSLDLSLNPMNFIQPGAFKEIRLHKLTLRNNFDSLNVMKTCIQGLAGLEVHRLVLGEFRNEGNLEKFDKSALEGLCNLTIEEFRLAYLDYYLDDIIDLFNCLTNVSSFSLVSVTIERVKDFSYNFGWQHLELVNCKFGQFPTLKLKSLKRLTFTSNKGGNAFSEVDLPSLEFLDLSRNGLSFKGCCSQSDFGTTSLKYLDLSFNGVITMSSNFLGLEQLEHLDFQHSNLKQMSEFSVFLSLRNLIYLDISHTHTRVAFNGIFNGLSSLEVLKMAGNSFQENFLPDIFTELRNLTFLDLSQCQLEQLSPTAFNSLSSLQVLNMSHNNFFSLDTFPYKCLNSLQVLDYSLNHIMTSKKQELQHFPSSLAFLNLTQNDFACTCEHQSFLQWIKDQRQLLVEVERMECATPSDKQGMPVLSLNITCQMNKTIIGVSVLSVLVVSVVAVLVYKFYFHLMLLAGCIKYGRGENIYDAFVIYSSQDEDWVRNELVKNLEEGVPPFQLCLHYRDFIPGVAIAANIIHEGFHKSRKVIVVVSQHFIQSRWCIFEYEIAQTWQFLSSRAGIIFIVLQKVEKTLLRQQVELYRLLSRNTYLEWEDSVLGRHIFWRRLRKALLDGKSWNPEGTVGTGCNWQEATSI
Chain of Proto-oncogene tyrosine-protein kinase Src (Homo sapiens) (P12931 2-536 limits assumed): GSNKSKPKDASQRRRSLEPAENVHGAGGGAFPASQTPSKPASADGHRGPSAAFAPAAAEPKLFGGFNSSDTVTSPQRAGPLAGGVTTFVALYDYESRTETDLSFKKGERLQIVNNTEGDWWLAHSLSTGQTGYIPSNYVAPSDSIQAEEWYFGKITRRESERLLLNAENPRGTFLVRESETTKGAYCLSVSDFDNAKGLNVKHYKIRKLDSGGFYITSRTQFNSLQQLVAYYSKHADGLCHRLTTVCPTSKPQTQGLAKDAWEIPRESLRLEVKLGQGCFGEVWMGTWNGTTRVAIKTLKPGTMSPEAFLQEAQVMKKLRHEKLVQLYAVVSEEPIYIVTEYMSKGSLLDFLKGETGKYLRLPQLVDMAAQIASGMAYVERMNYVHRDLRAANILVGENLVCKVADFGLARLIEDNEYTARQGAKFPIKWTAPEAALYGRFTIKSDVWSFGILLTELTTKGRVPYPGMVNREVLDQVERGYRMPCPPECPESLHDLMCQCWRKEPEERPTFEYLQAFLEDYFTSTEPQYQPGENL
Chain of Platelet-derived growth factor receptor beta (Homo sapiens) (P09619 whole entry, the tested form may be a part): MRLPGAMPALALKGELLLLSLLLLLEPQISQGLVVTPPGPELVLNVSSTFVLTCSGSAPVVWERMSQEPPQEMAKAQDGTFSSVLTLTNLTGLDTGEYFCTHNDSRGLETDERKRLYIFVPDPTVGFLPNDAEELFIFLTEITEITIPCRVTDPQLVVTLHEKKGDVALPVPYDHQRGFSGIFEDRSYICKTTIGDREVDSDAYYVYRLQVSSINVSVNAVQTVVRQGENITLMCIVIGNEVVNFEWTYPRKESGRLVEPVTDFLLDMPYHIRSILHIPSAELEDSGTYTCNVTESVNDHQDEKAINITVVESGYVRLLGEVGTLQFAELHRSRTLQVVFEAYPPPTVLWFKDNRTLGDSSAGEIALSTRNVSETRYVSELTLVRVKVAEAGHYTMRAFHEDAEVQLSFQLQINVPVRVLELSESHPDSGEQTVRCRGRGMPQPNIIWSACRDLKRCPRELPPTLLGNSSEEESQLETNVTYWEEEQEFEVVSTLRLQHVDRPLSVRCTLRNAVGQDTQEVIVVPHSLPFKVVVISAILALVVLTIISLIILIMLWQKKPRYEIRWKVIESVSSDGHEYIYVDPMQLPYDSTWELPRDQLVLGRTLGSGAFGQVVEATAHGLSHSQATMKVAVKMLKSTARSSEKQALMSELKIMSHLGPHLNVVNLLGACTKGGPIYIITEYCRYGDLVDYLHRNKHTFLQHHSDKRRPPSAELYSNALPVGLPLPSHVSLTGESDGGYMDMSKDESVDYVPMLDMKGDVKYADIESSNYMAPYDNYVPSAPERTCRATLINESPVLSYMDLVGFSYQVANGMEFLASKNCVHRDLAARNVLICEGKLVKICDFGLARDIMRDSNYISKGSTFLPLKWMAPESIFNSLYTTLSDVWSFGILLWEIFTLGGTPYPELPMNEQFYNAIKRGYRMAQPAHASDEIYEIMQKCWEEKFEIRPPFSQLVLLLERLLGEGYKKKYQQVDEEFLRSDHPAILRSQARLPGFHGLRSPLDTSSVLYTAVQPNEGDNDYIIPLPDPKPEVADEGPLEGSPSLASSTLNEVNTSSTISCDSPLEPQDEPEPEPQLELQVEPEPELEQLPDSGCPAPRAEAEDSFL
Chain of Discoidin domain-containing receptor 2 (Homo sapiens) (Q16832 whole entry, the tested form may be a part): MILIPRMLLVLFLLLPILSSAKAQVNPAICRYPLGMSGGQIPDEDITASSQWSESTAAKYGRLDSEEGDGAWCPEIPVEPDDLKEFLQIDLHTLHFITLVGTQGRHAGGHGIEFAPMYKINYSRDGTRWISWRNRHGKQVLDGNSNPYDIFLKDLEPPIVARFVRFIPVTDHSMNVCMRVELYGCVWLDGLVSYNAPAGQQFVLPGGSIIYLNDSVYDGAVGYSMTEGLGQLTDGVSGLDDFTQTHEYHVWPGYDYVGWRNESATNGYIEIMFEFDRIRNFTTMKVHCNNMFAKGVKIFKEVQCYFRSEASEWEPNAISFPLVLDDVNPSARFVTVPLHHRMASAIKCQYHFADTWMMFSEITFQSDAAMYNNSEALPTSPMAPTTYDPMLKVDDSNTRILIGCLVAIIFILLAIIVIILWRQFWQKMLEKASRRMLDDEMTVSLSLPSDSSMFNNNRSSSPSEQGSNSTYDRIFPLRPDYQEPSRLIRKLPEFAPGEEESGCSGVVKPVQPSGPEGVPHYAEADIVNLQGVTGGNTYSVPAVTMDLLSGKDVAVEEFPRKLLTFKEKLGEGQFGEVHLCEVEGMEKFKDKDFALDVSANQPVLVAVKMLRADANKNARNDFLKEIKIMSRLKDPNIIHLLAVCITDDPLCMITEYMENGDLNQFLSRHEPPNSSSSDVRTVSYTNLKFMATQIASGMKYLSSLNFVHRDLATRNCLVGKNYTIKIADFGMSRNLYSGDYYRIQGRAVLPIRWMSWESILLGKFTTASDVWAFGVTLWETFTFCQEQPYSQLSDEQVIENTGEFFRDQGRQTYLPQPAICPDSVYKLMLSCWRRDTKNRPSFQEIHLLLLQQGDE
Chain of Cytochrome P450 2C19 (P33261 whole entry): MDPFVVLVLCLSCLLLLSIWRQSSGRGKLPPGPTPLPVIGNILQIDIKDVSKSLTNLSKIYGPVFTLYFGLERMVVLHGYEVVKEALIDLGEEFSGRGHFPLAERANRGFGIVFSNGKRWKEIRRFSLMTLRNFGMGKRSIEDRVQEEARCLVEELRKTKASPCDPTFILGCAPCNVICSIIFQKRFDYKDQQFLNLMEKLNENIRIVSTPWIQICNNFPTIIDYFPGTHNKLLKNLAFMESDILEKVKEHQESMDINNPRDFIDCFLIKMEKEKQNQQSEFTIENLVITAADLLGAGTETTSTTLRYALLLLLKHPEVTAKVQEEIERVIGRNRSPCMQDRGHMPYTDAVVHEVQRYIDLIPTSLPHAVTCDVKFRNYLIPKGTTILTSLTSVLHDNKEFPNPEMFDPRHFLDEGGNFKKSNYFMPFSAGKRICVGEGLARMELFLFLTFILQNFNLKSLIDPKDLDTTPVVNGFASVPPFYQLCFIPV
Chain of Serine/threonine-protein kinase pim-1 (Homo sapiens) (P11309 whole entry, looked up, the tested form may be a part): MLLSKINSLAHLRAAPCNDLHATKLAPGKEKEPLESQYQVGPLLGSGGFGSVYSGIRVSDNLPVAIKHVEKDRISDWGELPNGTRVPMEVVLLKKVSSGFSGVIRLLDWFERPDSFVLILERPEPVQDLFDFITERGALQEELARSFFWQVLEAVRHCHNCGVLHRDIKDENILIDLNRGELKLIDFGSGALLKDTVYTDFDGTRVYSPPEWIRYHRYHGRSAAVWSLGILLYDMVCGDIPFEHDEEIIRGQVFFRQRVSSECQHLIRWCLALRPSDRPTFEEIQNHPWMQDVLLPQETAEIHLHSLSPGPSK

inhibition [1]: ≤ 27%
IC50 (Toll-like receptor 4 [2]): 318 µM
inhibition (Toll-like receptor 4 [2]): Dose-dependent effect
CL (Liver): > 350 µL/min/mg
inhibition (Toll-like receptor 4 [3]): Active
IC50 (Cytochrome P450 2C9): 43 µM
inhibition [4]: ≤ 27%
inhibition [5]: ≤ 27%
inhibition [6]: ≤ 27%
IC50 (Cytochrome P450 2D6): 32 µM
inhibition [7]: ≤ 27%
IC50 (Toll-like receptor 4 [8]): 316 µM
inhibition (Toll-like receptor 4 [8]): Dose-dependent effect
inhibition [9]: ≤ 27%
IC50 (Toll-like receptor 4 [10]): 27.8 µM
inhibition [11]: ≤ 27%
inhibition (Toll-like receptor 4 [12]): Active
inhibition [13]: ≤ 27%
inhibition [14]: ≤ 27%
permeability (MDCK): permeable
IC50 (Cytochrome P450 2C19): 20 µM
inhibition (Toll-like receptor 4 [15]): inactive
inhibition (Toll-like receptor 4 [16]): 50%
inhibition [17]: ≤ 27%
inhibition (Toll-like receptor 4 [18]): Active
SMILES: CCOc1ccc(OCC(O)CN(C)Cc2c(C)nn(Cc3ccccc3Cl)c2C)cc1 (racemic)
